Results on 55 sequences are retold here after the array DNA melting data of Ke et al. (doi:10.1101/2024.01.08.574731).

A short description of data set [1]: folding enthalpy; higher = less favourable; fluorescence melt of hairpins on a sequencing array, two-state fit. Particulars: sodium 0.088 M. In outline:
(§1)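 Two-state fits, bootstrapped, provided melting temperature and folding enthalpy from Cy3 fluorescence normalised to pre-quench Cy3 and to control constructs. Library hairpins with annealed Cy3 and quencher oligos were imaged on a sequenced MiSeq flow cell in 50 mM Na-HEPES pH 8.0, 25 mM NaCl, at 2.5 °C intervals up to 60 °C. Four replicates were combined with inverse-variance weighting. A 9.35 °C upward shift was applied to fitted temperatures to match UV melts.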

Data set [2] can be described thus: melting temperature; fluorescence melt of hairpins on a sequencing array, two-state fit, raised by 9.35 °C to match UV melts. Particulars: sodium 0.088 M. In outline: as §1

Consider GGTGTCGGAAACGATACC (((.(((....))).))), for which the folding enthalpy in data set [1] was -52 kcal/mol. The Tm in data set [2] worked out at 54.4 °C.
On the same counts, the results for GCGAACGAAAGTTTCGC ((((((....))).))) are -36.7 kcal/mol and 60 °C.
On the same counts, the results for GGCTTGACGAAAGTCGCC (((..(((....)))))) are -14.5 kcal/mol and 55.2 °C.
The like results for GCAGGTGGAAACACCCAC (..((((....))))..) were, in that order, -10.6 kcal/mol and 32.1 °C.
GAGCGTGCGAAAGCACTC (((..(((....)))))): the folding enthalpy in data set [1] is -5.83 kcal/mol. Also, in data set [2], the Tm was determined as 26.9 °C.
With GATCCCAGGAGGGATC ((((((....)))))), in data set [1], the folding enthalpy is -32.2 kcal/mol. In data set [2], the Tm turned out to be 59.9 °C.
On the same counts, the results for GATCTTCGGAAGATC ((((((...)))))) are -33.3 kcal/mol and 41.9 °C.
On the same counts, the results for CGCCCGGAAACGGAGGCG ((((((....)))..))) are -32.5 kcal/mol and 53.8 °C.
The like results for GTGGATGGAAACATTCGC (.(.(((....))).).) were, in that order, -28.4 kcal/mol and 34.9 °C.
In the case of GCTAAAACGAAAGTTAGC (((..(((....)))))), in data set [1], the folding enthalpy is -27.8 kcal/mol. Besides, the Tm in data set [2] is 40.1 °C.
The like results for GGAGTCGAAAGACGTTCC ((((((....)))..))) were, in that order, -11.3 kcal/mol and 37.6 °C.
With GGAGTGGGAAACCGCTTC (.((.((....)).)).), in data set [1], the folding enthalpy is -25.7 kcal/mol. The Tm in data set [2] came to 38 °C.
On the same counts, the results for GAAGACGAAAGTCGTTTC ((((((....)))..))) are -12.1 kcal/mol and 35.3 °C.
The like results for GGTCTTGGAAACAAGACC (((((((....))))))) were, in that order, -45.2 kcal/mol and 64.2 °C.
The like results for GCATGGCGAAAGCAGTGC (((..((....))..))) were, in that order, -19.7 kcal/mol and 56.5 °C.
As to GTGCATCGAAAGATTCAC (((.(((....))).))), the folding enthalpy in data set [1] was -30.1 kcal/mol. Also, in data set [2], the Tm turned out to be 43.4 °C.
The like results for GGATGTGGAAACACATCC (((((((....))))))) were, in that order, -42.6 kcal/mol and 64.5 °C.
On the same counts, the results for GATCGCTAGGGCGATC ((((((....)))))) are -34.8 kcal/mol and 68.2 °C.
On the same counts, the results for GGTAACGGAAACGTTACC (((((((....))))))) are -45.6 kcal/mol and 63.2 °C.
With GGTAGTGGAAACATTACC ((((.((....)).)))), the folding enthalpy in data set [1] is -34.3 kcal/mol. Further, the Tm in data set [2] came to 41.6 °C.
On the same counts, the results for GATCGAAATCTCGATC ((((((....)))))) are -32.7 kcal/mol and 48.7 °C.
The like results for GTCCACGAAAGTGCTGAC ((((((....)))..))) were, in that order, -14.7 kcal/mol and 33.9 °C.
The like results for GGCCATCGAAAGATTGCC (((.(((....))).))) were, in that order, -26.3 kcal/mol and 49.3 °C.
For GGAAAGGGAAACTTTTCC (((((.(....).))))), the folding enthalpy in data set [1] was -18.8 kcal/mol. Moreover, the Tm in data set [2] is 38.4 °C.
For GTCCATGAAAATGGAC ((((((....)))))), in data set [1], the folding enthalpy is -31.7 kcal/mol. The Tm in data set [2] was found to be 62.4 °C.
The like results for GATCCAGAAGTGGATC ((((((....)))))) were, in that order, -35.5 kcal/mol and 52.1 °C.
On the same counts, the results for GGGATTACGAAAGTACCC (((..(((....)))))) are -17.1 kcal/mol and 34.1 °C.
The like results for GATCCGCAGACGGATC ((((((....)))))) were, in that order, -36.3 kcal/mol and 60.8 °C.
Turning to GATCTCTACCGAGATC ((((((....)))))), the folding enthalpy in data set [1] was -37.1 kcal/mol. In addition, the Tm in data set [2] amounted to 51.7 °C.
The like results for GATCTGGGAGCAGATC ((((((....)))))) were, in that order, -35.4 kcal/mol and 53.8 °C.
On the same counts, the results for GATCGCATGAGCGATC ((((((....)))))) are -27.4 kcal/mol and 69.3 °C.
GTAGGCGAAAGCCGATAC ((((((....)))..))): the folding enthalpy in data set [1] is -10.1 kcal/mol. In addition, the Tm in data set [2] came to 41.5 °C.
On to GTTTTCGGAAACGGAAAC ((((.((....)).)))), for which the folding enthalpy in data set [1] is -27.1 kcal/mol. For the same sequence, the Tm in data set [2] came out at 47.1 °C.
The like results for GGATTCGAAAGAAGTCC ((((((....))).))) were, in that order, -17.2 kcal/mol and 36.7 °C.
The like results for GATCGTTGCCACGATC ((((((....)))))) were, in that order, -39.9 kcal/mol and 54.5 °C.
The like results for GCTAGGCGAAAGCCGCGC ((..(((....)))..)) were, in that order, -16.9 kcal/mol and 62 °C.
GAGGCCCGAAAGGGTCTC (((.(((....))).))): the folding enthalpy in data set [1] is -31.6 kcal/mol. For the same sequence, the Tm in data set [2] is 67.4 °C.
The like results for GGCTAAGGAAACTTAGTC (.(((((....))))).) were, in that order, -36.7 kcal/mol and 42.4 °C.
The like results for GCGGTGCGAAAGCATAGC ((..(((....)))..)) were, in that order, -25.4 kcal/mol and 63.4 °C.
Regarding GGGCAGACGAAAGTCCCC (((..(((....)))))), the folding enthalpy in data set [1] is -16.8 kcal/mol. In data set [2], the Tm amounted to 42.9 °C.
On the same counts, the results for GCTCTGCGAAAGCACGGC ((..(((....)))..)) are -14.6 kcal/mol and 39.7 °C.
The like results for GAGACGCGAAAGCGCCTC (((.(((....))).))) were, in that order, -30.3 kcal/mol and 58.7 °C.
On the same counts, the results for GCGGCCGAAAGGCGCCGC ((((((....)))..))) are -14.9 kcal/mol and 62.8 °C.
On to GCCTCGCGAAAGCGGGC (((.(((....)))))), for which the folding enthalpy in data set [1] is -16.4 kcal/mol. Further, the Tm in data set [2] amounted to 67.7 °C.
GATCTTATGAAGATC ((((((...)))))): the folding enthalpy in data set [1] was -28.1 kcal/mol. Also, the Tm in data set [2] amounted to 42.4 °C.
The like results for GCGTAGACGAAAGTCCGC (((..(((....)))))) were, in that order, -34.9 kcal/mol and 53.7 °C.
The like results for GTTCCACGAAAGTGTAAC (((.(((....))).))) were, in that order, -26.2 kcal/mol and 38.4 °C.
The like results for GATCCACCGTGGATC ((((((...)))))) were, in that order, -37.4 kcal/mol and 48.5 °C.
In the case of GGCGCTCGAAAGAGGCC (((.(((....)))))), in data set [1], the folding enthalpy was -40.1 kcal/mol. The Tm in data set [2] is 57.5 °C.
The like results for GTAAATCCGAAAGGATAC (((..(((....)))))) were, in that order, -11 kcal/mol and 33.8 °C.
The like results for GCAAGCGAAAGCTCGTGC ((((((....)))..))) were, in that order, -15.1 kcal/mol and 37.4 °C.
The like results for GCGCAGCGAAAGCGCCGC (((..((....))..))) were, in that order, -13.1 kcal/mol and 59.4 °C.
GCCGTTCGAAAGAAGGC (((.(((....)))))): the folding enthalpy in data set [1] was -30.4 kcal/mol. Moreover, in data set [2], the Tm stood at 50.4 °C.
The like results for GGTGCCGAAAGGCGACC ((((((....))).))) were, in that order, -16.8 kcal/mol and 61 °C.
The like results for GCTGCGGGAAACCACAGC ((((.((....)).)))) were, in that order, -37.5 kcal/mol and 52.7 °C.
